ChEMBL document CHEMBL4699390, “Chromone and donepezil hybrids as new multipotent cholinesterase and monoamine oxidase inhibitors for the potential treatment of Alzheimer''s disease” (RSC Med Chem, 2020)
The source made the active and inactive calls. The rule behind the calls is not given here.

Key:
Acetylcholinesterase = Acetylcholinesterase (Electrophorus electricus, UniProt O42275); assay: Inhibition of electric eel AChE using acetylthiocholine iodide as substrate preincubated with enzyme for 6 mins followed by substrate addition and measured for 180 secs by Ellman's method
Sequence of Acetylcholinesterase (O42275 whole entry): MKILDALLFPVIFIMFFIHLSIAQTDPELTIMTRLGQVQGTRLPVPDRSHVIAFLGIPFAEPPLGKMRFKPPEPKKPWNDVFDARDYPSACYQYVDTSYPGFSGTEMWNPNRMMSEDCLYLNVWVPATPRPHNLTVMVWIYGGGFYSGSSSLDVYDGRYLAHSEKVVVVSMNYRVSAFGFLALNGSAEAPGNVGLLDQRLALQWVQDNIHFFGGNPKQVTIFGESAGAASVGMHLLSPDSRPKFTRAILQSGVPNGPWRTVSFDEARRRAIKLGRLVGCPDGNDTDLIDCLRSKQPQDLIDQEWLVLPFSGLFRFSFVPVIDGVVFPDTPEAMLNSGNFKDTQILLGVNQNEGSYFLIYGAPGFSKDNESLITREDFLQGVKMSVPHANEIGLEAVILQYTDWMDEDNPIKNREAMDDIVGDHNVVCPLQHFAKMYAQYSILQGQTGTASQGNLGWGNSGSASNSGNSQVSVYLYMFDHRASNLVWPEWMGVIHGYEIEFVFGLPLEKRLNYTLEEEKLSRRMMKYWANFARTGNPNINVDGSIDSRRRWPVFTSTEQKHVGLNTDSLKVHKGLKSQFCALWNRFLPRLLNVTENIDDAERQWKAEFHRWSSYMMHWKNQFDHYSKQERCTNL

Cholinesterase = Cholinesterase (Equus caballus, UniProt P81908); assay: Inhibition of equine serum BuChE using butyrylthiocholine iodide as substrate preincubated with enzyme for 6 mins followed by substrate addition and measured for 180 secs by Ellman's method
Sequence of Cholinesterase (P81908 whole entry): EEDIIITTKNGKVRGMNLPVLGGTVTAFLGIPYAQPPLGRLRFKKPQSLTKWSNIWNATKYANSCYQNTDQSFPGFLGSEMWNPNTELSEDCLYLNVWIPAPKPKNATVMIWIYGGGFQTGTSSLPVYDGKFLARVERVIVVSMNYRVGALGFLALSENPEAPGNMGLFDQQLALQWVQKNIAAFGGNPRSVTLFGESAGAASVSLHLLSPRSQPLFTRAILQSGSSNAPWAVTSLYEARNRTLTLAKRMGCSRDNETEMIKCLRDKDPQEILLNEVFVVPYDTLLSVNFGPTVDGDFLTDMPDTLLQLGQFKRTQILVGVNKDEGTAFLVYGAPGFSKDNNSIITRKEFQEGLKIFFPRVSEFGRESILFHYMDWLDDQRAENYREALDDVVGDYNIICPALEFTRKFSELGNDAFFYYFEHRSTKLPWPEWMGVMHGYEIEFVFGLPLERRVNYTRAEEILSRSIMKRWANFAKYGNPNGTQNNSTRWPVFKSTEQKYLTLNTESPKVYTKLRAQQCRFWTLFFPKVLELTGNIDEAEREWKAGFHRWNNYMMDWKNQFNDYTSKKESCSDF
Outline: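 Ellman assay. Enzyme at 0.12 U/mL in 50 mM Tris-HCl pH 8.0 with 0.1% w/v BSA, plus 1.5 mM DTNB, preincubated with compound (0.001-100 μM, diluted from DMSO stock into Tris buffer with MgCl₂/NaCl) at 37 °C for 6 min. Then 15 mM butyrylthiocholine iodide was added, and absorbance at 405 nm was read at 0, 60, 120 and 180 s. IC50 from nonlinear regression of log concentration-response curves; at least three experiments in triplicate.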

[1] = Selectivity index, ratio of IC50 for equine serum BuChE to IC50 for electric eel AChE by Ellman's method
[2] = target: T1, Amine oxidase [flavin-containing] A (Homo sapiens, UniProt P21397); assay: Inhibition of recombinant human MAO- A using p-tyramine as substrate at 100 uM preincubated with enzyme for 15 mins followed incubation with substrate for 20 mins by Amplex red reagent based fluorescence based analysis relative to control; settings: time 35 min
T1 sequence (P21397 whole entry): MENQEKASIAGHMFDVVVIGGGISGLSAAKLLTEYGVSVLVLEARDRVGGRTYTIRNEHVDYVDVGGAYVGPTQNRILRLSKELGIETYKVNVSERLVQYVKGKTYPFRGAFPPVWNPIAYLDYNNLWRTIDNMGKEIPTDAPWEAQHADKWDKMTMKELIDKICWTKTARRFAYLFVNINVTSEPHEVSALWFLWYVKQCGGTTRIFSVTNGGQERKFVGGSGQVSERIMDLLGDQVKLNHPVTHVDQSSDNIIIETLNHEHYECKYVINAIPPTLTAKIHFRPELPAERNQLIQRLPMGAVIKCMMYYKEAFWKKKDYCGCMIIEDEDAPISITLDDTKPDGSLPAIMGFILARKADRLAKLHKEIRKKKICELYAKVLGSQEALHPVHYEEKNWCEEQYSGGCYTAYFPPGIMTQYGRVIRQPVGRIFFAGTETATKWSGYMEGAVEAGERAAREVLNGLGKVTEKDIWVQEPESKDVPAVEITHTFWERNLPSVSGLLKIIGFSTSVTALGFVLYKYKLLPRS
Outline: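 Human MAO-A (1.1 µg protein, activity set to oxidize 165 pmol p-tyramine/min) was preincubated with compound in 0.05 M potassium phosphate pH 7.4 at 37 °C for 15 min in the dark. The reaction was started with 2 mM p-tyramine, 2 U/mL HRP and 200 µM Amplex Red for 20 min at 37 °C. Fluorescence was read at ex 545/em 590 nm, and inhibition was calculated against the uninhibited control after background subtraction.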

[3] = target: T2, Amine oxidase [flavin-containing] B (Homo sapiens, UniProt P27338)
T2 sequence (P27338 whole entry): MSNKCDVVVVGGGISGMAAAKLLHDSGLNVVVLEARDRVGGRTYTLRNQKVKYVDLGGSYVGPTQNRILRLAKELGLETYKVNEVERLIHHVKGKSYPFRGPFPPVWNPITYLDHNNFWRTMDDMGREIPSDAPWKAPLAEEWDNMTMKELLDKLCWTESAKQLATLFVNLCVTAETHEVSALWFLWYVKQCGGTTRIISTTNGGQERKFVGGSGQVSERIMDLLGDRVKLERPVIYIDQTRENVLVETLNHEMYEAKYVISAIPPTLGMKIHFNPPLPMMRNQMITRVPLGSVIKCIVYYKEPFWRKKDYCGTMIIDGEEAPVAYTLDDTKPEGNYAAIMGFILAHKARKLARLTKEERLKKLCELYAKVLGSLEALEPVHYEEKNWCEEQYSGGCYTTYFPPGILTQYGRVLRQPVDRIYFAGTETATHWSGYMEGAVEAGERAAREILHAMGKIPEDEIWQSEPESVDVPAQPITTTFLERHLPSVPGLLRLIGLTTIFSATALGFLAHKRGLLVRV

Homo sapiens = species on record: Homo sapiens; assay: Selectivity for recombinant human MAO-B over recombinant human MAO-A
in vitro = settings: PAMPA
PC-12 = assay: Cytotoxicity against rat PC12 cells assessed as cell viability at 1 to 50 uM measured after 24 hrs by MTT assay; type: cell-based; settings: pc-12, 24 h, dose 1-50 µM
Outline: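 PC12 cells were grown at 37 °C, 5% CO₂ in DMEM with 10% bovine calf serum and penicillin/streptomycin, then seeded at 10,000 cells/well. At the required confluence they were switched to serum-free medium with compound for 24 h. Viability was read by MTT (4 h at 37 °C), with formazan dissolved in DMSO.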

[4] = target: T1, Amine oxidase [flavin-containing] A; assay: Inhibition of recombinant human MAO- A using p-tyramine as substrate preincubated with enzyme for 15 mins followed incubation with substrate for 20 mins by Amplex red reagent based fluorescence based analysis
[5] = target: Acetylcholinesterase (Electrophorus electricus) (UniProt O42275); assay: Mixed-type inhibition of electric eel AChE using varying concentration of acetylthiocholine iodide as substrate at 0.185 to 0.74 uM by Lineweaver-burk plot analysis; settings: dose microM 0.185-0.74
Sequence of Acetylcholinesterase (Electrophorus electricus) (O42275 24-633 limits assumed): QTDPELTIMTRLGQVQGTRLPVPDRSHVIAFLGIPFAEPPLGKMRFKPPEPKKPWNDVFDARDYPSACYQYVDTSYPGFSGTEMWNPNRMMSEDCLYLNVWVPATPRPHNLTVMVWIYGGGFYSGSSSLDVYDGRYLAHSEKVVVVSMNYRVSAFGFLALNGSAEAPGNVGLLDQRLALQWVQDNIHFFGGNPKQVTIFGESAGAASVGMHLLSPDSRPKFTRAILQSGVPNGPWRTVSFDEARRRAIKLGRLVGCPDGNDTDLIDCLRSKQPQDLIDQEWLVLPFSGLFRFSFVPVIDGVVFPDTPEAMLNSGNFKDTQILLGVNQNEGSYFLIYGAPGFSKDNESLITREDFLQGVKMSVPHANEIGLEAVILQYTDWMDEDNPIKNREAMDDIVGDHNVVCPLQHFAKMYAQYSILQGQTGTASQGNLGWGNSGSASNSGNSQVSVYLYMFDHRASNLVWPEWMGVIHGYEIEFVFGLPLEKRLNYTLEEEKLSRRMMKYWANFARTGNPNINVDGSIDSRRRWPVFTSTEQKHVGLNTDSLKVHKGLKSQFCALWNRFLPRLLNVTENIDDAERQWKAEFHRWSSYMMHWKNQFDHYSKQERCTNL

[6] = target: T2, Amine oxidase [flavin-containing] B; assay: Competitive inhibition of recombinant human MAO-B using varying concentration of p-tyramine as substrate at 0.13 to 0.54 uM by Lineweaver-burk plot analysis; settings: dose 0.13-0.54 µM
Outline: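 Preincubation-free kinetic run with human MAO-B: initial oxidation rates of p-tyramine measured at six substrate concentrations without inhibitor and with three inhibitor concentrations (0.54, 0.27, 0.13 μM). Activity was read by the Amplex Red/horseradish peroxidase fluorescence method. Plots were fitted by weighted least-squares analysis, assuming the variance of v is a constant percentage of v.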

[7] = target: Cholinesterase (Equus caballus) (UniProt P81908); assay: Competitive inhibition of equine serum BuChE […] using varying concentrations of butyrylthiocholine iodide as substrate at 2.6 to 10.5 uM by Lineweaver-burk plot analysis; settings: dose microM 2.6-10.5
Sequence of Cholinesterase (Equus caballus) (P81908 whole entry): as the sequence (P81908 whole entry) above

| SMILES | IC50 (Acetylcholinesterase) | IC50 (Cholinesterase) | Ratio IC50 [1] | inhibition at 100 µM [2] | IC50 [3] | Selectivity ratio (Homo sapiens) | Papp at 16 h (in vitro) | Activity (PC-12) | IC50 [4] | inhibition [5] | inhibition (INH) [6] | inhibition [7] |
| --- | --- | --- | --- | --- | --- | --- | --- | --- | --- | --- | --- | --- |
| O=C(NC1CCN(Cc2ccccc2)CC1)c1coc2ccccc2c1=O | 2.96 µM | 18.7 µM | 6.3 | 63.8% | 17.7 µM | < 5.6 | 15.6 ×10⁻⁶ cm/s |  |  |  |  |  |
| O=C(NCCC1CCN(Cc2ccccc2)CC1)c1coc2cc(Br)ccc2c1=O | 0.154 µM | 1.24 µM | 11.9 | 30.3% | 29.5 µM | > 3.4 |  |  |  |  |  |  |
| O=C(NC1CCN(Cc2ccccc2)CC1)c1coc2cc(Br)ccc2c1=O | 9.23 µM | 18.2 µM | 1.2 | 31.6% | 19.7 µM | > 5.1 |  |  |  |  |  |  |
| COc1ccc2c(=O)c(C(=O)NC3CCN(Cc4ccccc4)CC3)coc2c1 | 1.58 µM | 9.78 µM | 6.2 | 37.4% | 28.6 µM | > 3.5 |  |  |  |  |  |  |
| O=C(NC1CCN(Cc2ccccc2)CC1)c1coc2ccc(Br)cc2c1=O | 1.57 µM | 9.45 µM | 6.1 | 35.5% | 22.8 µM | > 4.4 |  |  |  |  |  |  |
| O=C(NCCC1CCN(Cc2ccccc2)CC1)c1cc(=O)c2ccccc2o1 | 0.31 µM | 1.54 µM | 4.9 | 29.5% | 20 µM | > 4.9 |  |  |  |  |  |  |
| COc1ccc2occ(C(=O)NC3CCN(Cc4ccccc4)CC3)c(=O)c2c1 | 10.1 µM | 24.4 µM | 2.4 | 7.5% | 46.3 µM | > 2.1 |  |  |  |  |  |  |
| O=C(NC1CCN(Cc2ccccc2)CC1)c1coc2ccc(OCc3ccccc3)cc2c1=O | 1.85 µM | 12.4 µM | 6.7 |  | 0.035 µM | 211 | 4.6 ×10⁻⁶ cm/s | Non-Toxic | 11.6 µM |  |  |  |
| O=C(NC1CCN(Cc2ccccc2)CC1)c1cc(=O)c2ccccc2o1 | 5.69 µM | 27.9 µM | 7.6 | 29.7% | 33.3 µM | > 3.1 |  |  |  |  |  |  |
| O=C(NCCC1CCN(Cc2ccccc2)CC1)c1coc2ccccc2c1=O | 0.069 µM | 0.6 µM | 8.7 | 68.6% | 35.3 µM | < 2.8 |  |  |  |  |  |  |
| COc1ccc2occ(C(=O)NCCC3CCN(Cc4ccccc4)CC3)c(=O)c2c1 | 0.033 µM | 0.45 µM | 13.7 | 72.4% | 11.2 µM | < 8.9 | 16.7 ×10⁻⁶ cm/s | Non-Toxic |  |  |  |  |
| O=C(NCCC1CCN(Cc2ccccc2)CC1)c1coc2ccc(OCc3ccccc3)cc2c1=O | 0.37 µM | 5.24 µM | 14.2 |  | 0.272 µM | 247 | 5.4 ×10⁻⁶ cm/s | Non-Toxic | 67.2 µM | Active | Active | Active |
| Cc1ccc2occ(C(=O)NCCC3CCN(Cc4ccccc4)CC3)c(=O)c2c1 | 0.11 µM | 0.91 µM | 8.3 | 30.6% | 52.5 µM | > 1.9 |  |  |  |  |  |  |
| O=C(NCCC1CCN(Cc2ccccc2)CC1)c1coc2ccc(Br)cc2c1=O | 0.104 µM | 1.17 µM | 11.3 | 48.2% | 26.1 µM | > 3.8 |  |  |  |  |  |  |
| COc1ccc2c(=O)c(C(=O)NCCC3CCN(Cc4ccccc4)CC3)coc2c1 | 0.145 µM | 0.52 µM | 3.7 | 32.4% | 30.9 µM | > 3.2 |  |  |  |  |  |  |
| Cc1ccc2occ(C(=O)NC3CCN(Cc4ccccc4)CC3)c(=O)c2c1 | 1.74 µM | 15.3 µM | 8.8 | 48.1% | 19.5 µM | > 5.1 |  |  |  |  |  |  |
